Source: ChEMBL document CHEMBL1133118 (J Med Chem, 2000)
pIC50, pKi: −log10 of the molar value.

Assays:
Adenosine receptor A3 [1] = molecular target: T1, Adenosine receptor A3 (Homo sapiens, UniProt P0DMS8); assay: Inhibition of cAMP accumulation in CHO cells expressing human adenosine A3 receptor; format: functional, cell-based
T1 sequence (P0DMS8 whole entry): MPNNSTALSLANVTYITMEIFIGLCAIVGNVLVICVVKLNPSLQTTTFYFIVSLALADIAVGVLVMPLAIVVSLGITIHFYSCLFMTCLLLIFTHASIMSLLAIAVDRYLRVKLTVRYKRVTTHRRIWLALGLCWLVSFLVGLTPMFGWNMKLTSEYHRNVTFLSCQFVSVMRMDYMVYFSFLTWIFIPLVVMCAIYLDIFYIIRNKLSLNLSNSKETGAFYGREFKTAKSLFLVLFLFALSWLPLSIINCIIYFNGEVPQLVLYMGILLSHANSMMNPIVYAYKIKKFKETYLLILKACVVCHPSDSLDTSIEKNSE

[2] = molecular target: T2, Adenosine receptor A3 (Homo sapiens) (UniProt P0DMS8); assay: Percentage of blockade by 1 uM of the inhibition by 100 nM IB-MECA-inhibited cAMP accumulation in CHO cells expressing human adenosine A3 receptor.; format: functional, cell-based
T2 sequence (whole entry): T1 sequence (P0DMS8 whole entry)
In short: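 CHO cells stably expressing human A3 receptor; membranes in 50 mM Tris HCl, 10 mM MgCl2, 1 mM EDTA pH 7.4 with 5 μM GTP, 0.5 mM […] and 2.0 IU/mL adenosine deaminase. Preincubated 10 min at 37 °C, then IB-MECA (100 nM) and/or antagonist with 1 mM ATP and 10 μM forskolin for 10 min. Boiled 2 min. cAMP read by [3H]cAMP competition with adrenal binding protein.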

Adenosine receptor A3 [3] = molecular target: T1, Adenosine receptor A3; assay: biochemical
Adenosine receptor A2b [4] = molecular target: T3, Adenosine receptor A2b (Homo sapiens, UniProt P29275); assay: Displacement of [3H]DPCPX from Adenosine A2b receptor expressed in CHO cells; format: cell-based
T3 sequence (P29275 whole entry): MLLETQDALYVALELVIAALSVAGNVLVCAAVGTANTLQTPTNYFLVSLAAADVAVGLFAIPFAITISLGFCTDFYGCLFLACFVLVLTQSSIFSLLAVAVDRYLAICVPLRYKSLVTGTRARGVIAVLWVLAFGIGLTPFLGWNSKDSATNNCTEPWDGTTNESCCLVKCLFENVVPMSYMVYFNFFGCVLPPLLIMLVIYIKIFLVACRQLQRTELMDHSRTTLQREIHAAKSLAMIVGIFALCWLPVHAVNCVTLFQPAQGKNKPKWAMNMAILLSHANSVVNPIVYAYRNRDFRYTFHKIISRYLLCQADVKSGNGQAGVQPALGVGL

Adenosine receptor A2a [5] = molecular target: T4, Adenosine receptor A2a (Homo sapiens, UniProt P29274); assay: Displacement of [3H]-SCH- 58261 from human adenosine A2A receptor expressed in CHO cells; range 2826-3761; format: cell-based
T4 sequence (P29274 whole entry): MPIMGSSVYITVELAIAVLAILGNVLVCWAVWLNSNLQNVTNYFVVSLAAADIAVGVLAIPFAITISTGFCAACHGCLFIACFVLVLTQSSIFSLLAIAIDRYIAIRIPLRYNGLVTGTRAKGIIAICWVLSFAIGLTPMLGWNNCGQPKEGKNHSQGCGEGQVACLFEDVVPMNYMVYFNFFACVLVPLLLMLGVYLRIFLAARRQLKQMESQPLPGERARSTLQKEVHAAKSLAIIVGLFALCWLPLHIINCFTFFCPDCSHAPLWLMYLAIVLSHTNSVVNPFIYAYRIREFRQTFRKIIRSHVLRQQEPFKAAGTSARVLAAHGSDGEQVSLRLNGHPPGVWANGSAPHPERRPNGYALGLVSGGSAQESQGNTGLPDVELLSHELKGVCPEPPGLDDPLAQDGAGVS

Adenosine receptor A1 [6] = molecular target: T5, Adenosine receptor A1 (Homo sapiens, UniProt P30542); assay: Tested for inhibitory activity against human adenosine A1 receptor by displacement of [3H]DPCPX expressed in CHO cells; value ranges from 2362-2575; format: cell-based
T5 sequence (P30542 whole entry): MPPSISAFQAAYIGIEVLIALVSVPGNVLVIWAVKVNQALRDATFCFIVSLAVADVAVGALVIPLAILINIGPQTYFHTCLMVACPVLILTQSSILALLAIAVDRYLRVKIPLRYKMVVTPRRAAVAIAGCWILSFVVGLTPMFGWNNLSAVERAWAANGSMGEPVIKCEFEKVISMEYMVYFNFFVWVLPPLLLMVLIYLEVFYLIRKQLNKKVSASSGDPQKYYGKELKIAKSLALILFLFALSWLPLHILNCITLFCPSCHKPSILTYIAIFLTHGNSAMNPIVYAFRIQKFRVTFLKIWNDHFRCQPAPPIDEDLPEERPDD

[7] = molecular target: Adenosine receptors; A1 & A3 (Homo sapiens) (UniProt P30542+P0DMS8); assay: Ratio of binding affinity of human A1 receptor to that of human A3 receptor; format: protein assay
In short: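 Ki ratio from displacement in CHO membranes, 6–8 concentrations, n=3-6, filtration counting. A1: 1 nM [3H]DPCPX, 50 μg protein, 120 min at 25 °C, nonspecific with 10 μM CHA. A3: 1 nM [3H]MRE3008-F20, 50 μg protein, Tris/10 mM MgCl2 pH 7.4, 120 min at 4 °C, nonspecific with 1 μM MRE3008-F20.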

[8] = molecular target: Adenosine receptors; A2b & A3 (Homo sapiens) (UniProt P29275+P0DMS8); assay: Ratio of binding affinity of human A2B receptor to that of human A3 receptor; format: protein assay
In short: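 Ki ratio, n=3-6, 6–8 concentrations. A2B in HEK-293 membranes (20 μg): 40 nM [3H]DPCPX, 50 mM Tris HCl, 10 mM MgCl2, 1 mM EDTA, 0.1 mM benzamidine pH 7.4, 2 IU/mL adenosine deaminase, 60 min at 25 °C, nonspecific with 100 μM NECA. A3 in CHO membranes (50 μg): 1 nM [3H]MRE3008-F20, 120 min at 4 °C.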

Adenosine receptor A3 [9] = molecular target: T1, Adenosine receptor A3; assay: biochemical; remark: listed apart in the source
Adenosine receptor A3 [10] = molecular target: T1, Adenosine receptor A3; assay: Displacement of [3H]MRE3008-F20 from human adenosine A3 receptor expressed in CHO cells; range 0.85-0.98; format: cell-based
Adenosine receptor A2b [11] = molecular target: T3, Adenosine receptor A2b; assay: Displacement of [3H]-DPCPX from Adenosine A2b receptor expressed in CHO cells; range 50-63; format: cell-based; settings: in the assay text read “HEK-293 cells” for “CHO cells”
In short: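 Human recombinant A2B receptor was expressed in HEK-293 cell membranes (20 μg protein). Incubated with 40 nM [3H]DPCPX in 50 mM Tris HCl, 10 mM MgCl2, 1 mM EDTA, 0.1 mM benzamidine, pH 7.4, with 2 IU/mL adenosine deaminase, at least 6–8 test concentrations, 60 min, 25 °C. Nonspecific binding was taken with 100 μM NECA; n=3-6.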

Adenosine receptor A3 [12] = molecular target: T1, Adenosine receptor A3; assay: Inhibition of cAMP accumulation in CHO cells expressing human adenosine A3 receptor; range 4.0-7.5; format: functional, cell-based
[13] = molecular target: T2, Adenosine receptor A3 (Homo sapiens); settings: CHO, 1 uM
Adenosine receptor A3 [14] = molecular target: T1, Adenosine receptor A3; assay: Displacement of [3H]MRE3008-F20 from human adenosine A3 receptor expressed in CHO cells; range 378-488; format: cell-based
Adenosine receptor A2a [15] = molecular target: T4, Adenosine receptor A2a; assay: biochemical
Adenosine receptor A2b [16] = molecular target: T3, Adenosine receptor A2b; assay: Displacement of [3H]DPCPX from Adenosine A2b receptor expressed in HEK-293 cells; range 38-63
Adenosine receptor A2a [17] = molecular target: T4, Adenosine receptor A2a; assay: Displacement of [3H]-SCH- 58261 from human adenosine A2A receptor expressed in CHO cells; range 2.40-3.55; format: cell-based
Adenosine receptor A1 [18] = molecular target: T5, Adenosine receptor A1; assay: Displacement of [3H]DPCPX from human adenosine A1 receptor expressed in CHO cells; range 81-127; format: cell-based
Adenosine receptor A3 [19] = molecular target: T1, Adenosine receptor A3; assay: biochemical; remark: listed apart in the source
Adenosine receptor A2b [20] = molecular target: T3, Adenosine receptor A2b; assay: Displacement of [3H]DPCPX from Adenosine A2b receptor expressed in HEK-293 cells; range 81-101
Adenosine receptor A2b [21] = molecular target: T3, Adenosine receptor A2b; assay: Displacement of [3H]DPCPX from Adenosine A2b receptor expressed in […]; range 56-75; format: cell-based
Adenosine receptor A2a [22] = molecular target: T4, Adenosine receptor A2a; assay: Displacement of [3H]-SCH- 58261 from human adenosine A2A receptor expressed in CHO cells; range 1.70-2.10; format: cell-based
In short: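 Membranes from CHO cells stably expressing human A2A receptor, grown in DMEM/F12 without nucleosides, resuspended in 50 mM Tris HCl, 10 mM MgCl2, pH 7.4; 50 μg protein/assay. Competition with [3H]SCH 58261 at 6–8 or more compound concentrations, 60 min at 25 °C; nonspecific binding with 50 μM NECA. Filtration on GF/B filters, scintillation counting; n=3-6.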

Adenosine receptor A3 [23] = molecular target: T1, Adenosine receptor A3; assay: Displacement of [3H]MRE3008-F20 from human adenosine A3 receptor expressed in CHO cells; range 285-385; format: cell-based

## Nc1nc2ccc(Cl)cc2c2nc(-c3ccco3)nn12 [CGS-15943]
Adenosine receptor A3 [1]
  pIC50: 6.39
[2]
  inhibition: 30%
Adenosine receptor A3 [3]
  pKi: 7.07

## COc1ccc(NC(=O)Nc2nc3nn(CCc4cccc5ccccc45)cc3c3nc(-c4ccco4)nn23)cc1
Adenosine receptor A2b [4]
  pKi: < 5.00
Adenosine receptor A2a [5]
  pKi: 5.49
Adenosine receptor A1 [6]
  pKi: 5.61
[7]
  Ratio: 154
[8]
  Ratio: > 625
[2]
  inhibition: 52%
Adenosine receptor A3 [9]
  pKi: 7.80

## CCCn1cc2c(nc(NC(=O)Nc3cccc(Cl)c3)n3nc(-c4ccco4)nc23)n1
Adenosine receptor A3 [10]
  pKi: 9.05
Adenosine receptor A2b [11]
  pKi: 7.24
Adenosine receptor A3 [12]
  pIC50: 8.26
[7]
  Ratio: 33
[8]
  Ratio: 62.6
[13]
  inhibition: 80%

## Nc1nc2nn(CCCc3ccccc3)cc2c2nc(-c3ccco3)nn12
Adenosine receptor A3 [14]
  pKi: 6.37
[7]
  Ratio: 0.007
[8]
  Ratio: 0.011
[2]
  inhibition: 18%
Adenosine receptor A2a [15]
  pKi: 9.80
Adenosine receptor A2b [16]
  pKi: 7.31

## Cn1cc2c(nc(N)n3nc(-c4ccco4)nc23)n1
Adenosine receptor A2a [17]
  pKi: 8.55
Adenosine receptor A1 [18]
  pKi: 7.00
[7]
  Ratio: 0.33
[8]
  Ratio: 0.3
[2]
  inhibition: 26%
Adenosine receptor A3 [19]
  pKi: 6.52
Adenosine receptor A2b [20]
  pKi: 7.05

## CCn1cc2c(nc(N)n3nc(-c4ccco4)nc23)n1
Adenosine receptor A2b [21]
  pKi: 7.19
Adenosine receptor A2a [22]
  pKi: 8.71
Adenosine receptor A3 [23]
  pKi: 6.48
[7]
  Ratio: 0.015
[8]
  Ratio: 0.19
[2]
  inhibition: 25%
